The inhibition is the change of the read-out against control, counted positive when it falls. Low values mean little suppression, high ones strong suppression. The term pKi denotes the Ki on a negative log10 scale, so that one unit is a factor of ten. A higher pKi goes with a low Ki.

Structures are written as SMILES. pKi: −log10 of the molar value.

In ChEMBL document CHEMBL1132299, “Phosphinic pseudo-tripeptides as potent inhibitors of matrix metalloproteinases: a structure-activity study” (J Med Chem, 1999) one finds inhibition and Ki data, which are given here for four molecules.

Test [1] deals with T1, Interstitial collagenase (Homo sapiens) (UniProt P03956).
T1 sequence (whole entry): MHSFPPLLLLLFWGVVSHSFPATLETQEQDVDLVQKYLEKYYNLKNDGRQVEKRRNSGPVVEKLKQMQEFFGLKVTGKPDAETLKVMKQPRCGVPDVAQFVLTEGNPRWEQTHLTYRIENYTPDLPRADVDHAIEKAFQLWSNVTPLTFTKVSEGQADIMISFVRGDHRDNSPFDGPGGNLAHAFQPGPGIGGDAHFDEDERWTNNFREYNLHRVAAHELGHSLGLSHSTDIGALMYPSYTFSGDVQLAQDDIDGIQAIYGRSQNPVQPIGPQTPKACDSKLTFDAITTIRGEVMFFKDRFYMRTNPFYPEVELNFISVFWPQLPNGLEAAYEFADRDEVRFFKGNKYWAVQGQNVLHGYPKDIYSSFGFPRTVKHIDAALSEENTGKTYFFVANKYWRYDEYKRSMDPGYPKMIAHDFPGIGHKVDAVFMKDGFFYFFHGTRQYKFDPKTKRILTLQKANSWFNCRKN
Nature of the test: Inhibition of matrix metalloprotease-1 at 5 uM.

The target in the next test is Neutrophil collagenase (Homo sapiens, UniProt P22894). Nature of the test: Inhibition of matrix metalloprotease-8. An outline of the steps:
(§1)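 Full-length human pro-MMP-2, -9 and -8 were expressed in NSO myeloma cells and activated with 4-aminophenylmercuric acetate just before use. Run at 25 °C in 50 mM Tris/HCl pH 6.8, 10 mM CaCl2, with 0.2–5 nM enzyme and 6 µM Mca-Pro-Leu-Gly-Leu-Dpa-Ala-Arg-NH2; fluorescence 340/400 nm, 30 min. Km: MMP-2 49, MMP-9 14, MMP-8 61 µM. Triplicate, five inhibitor levels; Ki by Horovitz–Levitski.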

The next test deals with T2, Stromelysin-3 (Mus musculus, UniProt Q02853).
T2 sequence (Q02853 whole entry): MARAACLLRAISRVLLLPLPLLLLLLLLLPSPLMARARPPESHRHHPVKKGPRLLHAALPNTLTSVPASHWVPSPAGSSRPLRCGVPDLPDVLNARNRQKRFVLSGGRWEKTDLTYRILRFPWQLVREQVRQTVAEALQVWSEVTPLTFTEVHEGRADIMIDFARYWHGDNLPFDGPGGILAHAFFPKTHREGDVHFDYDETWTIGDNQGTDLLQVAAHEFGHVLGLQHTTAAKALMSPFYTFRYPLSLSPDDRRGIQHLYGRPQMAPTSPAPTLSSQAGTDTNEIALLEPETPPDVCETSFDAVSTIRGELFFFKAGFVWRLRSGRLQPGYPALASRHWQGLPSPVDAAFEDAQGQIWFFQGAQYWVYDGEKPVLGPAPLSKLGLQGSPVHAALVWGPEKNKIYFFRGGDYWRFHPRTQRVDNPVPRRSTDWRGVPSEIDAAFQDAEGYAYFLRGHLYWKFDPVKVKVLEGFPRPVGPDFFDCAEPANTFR
Nature of the test: Binding affinity against matrix metalloprotease-11. The method in brief: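 Mouse MMP-11 catalytic domain from E. coli BL21 DE3 pLysS, assayed in stirred quartz cuvettes in 50 mM Tris/HCl pH 6.8, 10 mM CaCl2 at 25 °C. Substrate was Mca-Pro-Leu-Ala-Cys(OMeBn)-Trp-Ala-Arg-Dpa-NH2 (Km 0.2 µM), with fluorescence read-out. Percent inhibition was measured in triplicate at five concentrations (20–80% range), and Ki was derived by the Horovitz–Levitski method.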

In a further test the target is T3, Matrilysin (Homo sapiens, UniProt P09237).
T3 sequence (P09237 whole entry): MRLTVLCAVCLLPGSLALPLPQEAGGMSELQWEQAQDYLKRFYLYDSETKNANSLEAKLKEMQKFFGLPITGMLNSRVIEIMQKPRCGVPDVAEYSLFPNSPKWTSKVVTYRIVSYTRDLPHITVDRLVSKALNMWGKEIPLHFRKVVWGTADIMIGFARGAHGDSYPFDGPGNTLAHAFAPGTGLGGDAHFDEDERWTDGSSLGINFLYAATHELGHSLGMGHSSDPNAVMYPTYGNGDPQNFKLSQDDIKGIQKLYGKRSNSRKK
Nature of the test: (§2) Inhibition of Matrix metalloprotease-7 Matrilysin. An outline of the steps:
(§3)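 Catalytic domains of human MMP-14 and MMP-7 were expressed in E. coli BL21 DE3 pLysS. Buffer 50 mM Tris/HCl pH 6.8, 10 mM CaCl2, 25 °C; 0.2–5 nM enzyme; 6 µM Mca-Pro-Leu-Gly-Leu-Dpa-Ala-Arg-NH2 read by fluorescence (ex 340, em 400 nm) for 30 min. Km: MMP-14 21, MMP-7 67 µM. Five inhibitor concentrations in triplicate; Ki by Horovitz–Levitski method.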

Test [2] addresses T4, 72 kDa type IV collagenase (Homo sapiens, UniProt P08253). Kind of test: Binding affinity against matrix metalloprotease-2 (gelatinase-A). An outline of the steps: as §1
Target sequence in this assay (P08253 whole entry): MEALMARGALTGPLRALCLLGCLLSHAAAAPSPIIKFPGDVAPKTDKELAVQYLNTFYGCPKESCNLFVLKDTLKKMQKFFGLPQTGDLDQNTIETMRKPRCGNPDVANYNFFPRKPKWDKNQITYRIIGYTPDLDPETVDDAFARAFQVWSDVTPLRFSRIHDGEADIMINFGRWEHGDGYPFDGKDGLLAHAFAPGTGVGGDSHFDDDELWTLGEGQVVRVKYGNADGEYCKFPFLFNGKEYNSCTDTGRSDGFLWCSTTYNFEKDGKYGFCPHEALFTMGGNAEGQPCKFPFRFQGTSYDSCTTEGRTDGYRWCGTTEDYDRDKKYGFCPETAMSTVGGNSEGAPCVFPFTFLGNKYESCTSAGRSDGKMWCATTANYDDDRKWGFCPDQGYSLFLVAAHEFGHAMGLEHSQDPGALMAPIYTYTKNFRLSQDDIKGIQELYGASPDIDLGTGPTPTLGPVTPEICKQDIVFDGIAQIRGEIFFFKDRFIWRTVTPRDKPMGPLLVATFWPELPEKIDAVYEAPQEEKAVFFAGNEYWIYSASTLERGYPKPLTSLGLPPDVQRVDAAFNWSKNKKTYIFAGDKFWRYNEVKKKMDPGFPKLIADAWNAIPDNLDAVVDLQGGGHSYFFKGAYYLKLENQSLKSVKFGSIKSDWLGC
In test [3] the target is Matrix metalloproteinase-14 (Homo sapiens, UniProt P50281). Kind of test: Binding affinity against matrix metalloprotease-14 MTI-MMP. An outline of the steps:
as §3

In test [4] the target is T5, Matrix metalloproteinase-9 (Homo sapiens, UniProt P14780). Kind of test: Binding affinity against matrix metalloprotease-9 (gelatinase-B). An outline of the steps: as §1
Test [5] addresses T5, Matrix metalloproteinase-9. Kind of test: Inhibition of Matrix metalloprotease-9, gelatinase-B at 2 uM.
The target in test [6] is T4, 72 kDa type IV collagenase. Kind of test: Inhibition of MMP-2 gelatinase-A at 2 uM.
Target sequence in this assay (P08253 110-660 limits assumed): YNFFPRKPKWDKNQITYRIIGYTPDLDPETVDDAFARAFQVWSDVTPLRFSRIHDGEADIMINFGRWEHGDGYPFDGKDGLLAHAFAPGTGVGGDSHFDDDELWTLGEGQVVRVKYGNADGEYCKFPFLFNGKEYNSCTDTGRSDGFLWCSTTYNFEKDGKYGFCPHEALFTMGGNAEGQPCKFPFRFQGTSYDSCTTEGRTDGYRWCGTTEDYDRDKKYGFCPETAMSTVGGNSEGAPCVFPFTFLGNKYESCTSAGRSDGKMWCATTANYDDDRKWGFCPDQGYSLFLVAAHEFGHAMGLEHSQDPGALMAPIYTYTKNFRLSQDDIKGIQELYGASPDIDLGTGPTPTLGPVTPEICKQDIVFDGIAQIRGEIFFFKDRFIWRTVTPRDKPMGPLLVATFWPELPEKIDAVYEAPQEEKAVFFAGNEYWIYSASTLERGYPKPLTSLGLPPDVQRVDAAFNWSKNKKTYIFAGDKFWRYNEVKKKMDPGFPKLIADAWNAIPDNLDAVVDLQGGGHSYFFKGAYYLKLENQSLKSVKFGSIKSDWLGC
Test [7] addresses T6, Stromelysin-3 (Mus musculus) (UniProt Q02853).
T6 sequence (whole entry): T2 sequence (Q02853 whole entry)
Nature of the test: Inhibition of MMP-11, stromelysin-3 at 1 uM.

Test [8] has as its target T1, Interstitial collagenase (Homo sapiens). Kind of test: In vitro inhibition of MMP-1 at 2 uM.
The target in test [9] is T7, Matrilysin (Homo sapiens) (UniProt P09237).
T7 sequence (whole entry): T3 sequence (P09237 whole entry)
Kind of test: In vitro inhibition of MMP-7 at 2 uM.

Another test concerns the target T8, Interstitial collagenase (Homo sapiens, UniProt P03956).
T8 sequence (P03956 whole entry): T1 sequence (whole entry)
Nature of the test: (§4) Inhibition of matrix metalloprotease-1. An outline of the steps:
(§5)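 Human full-length pro-MMP-1 was expressed in NSO myeloma cells and activated just before use with trypsin (10 µg/mL, 25 min, 25 °C), then BPTI (100 µg/mL). Assay: 50 mM Tris/HCl pH 6.8, 10 mM CaCl2, 25 °C, 0.2–5 nM enzyme, 6 µM Mca-Pro-Leu-Gly-Leu-Dpa-Ala-Arg-NH2, fluorescence 340/400 nm over 30 min. Km 100 µM. Triplicate inhibition at five concentrations (20–80% range) gave Ki by the Horovitz–Levitski method.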

Test [10] concerns the target T7, Matrilysin (Homo sapiens). The test is described as §2. An outline of the steps:
as §3

Test [11] addresses T1, Interstitial collagenase (Homo sapiens). Described as §4. Particulars: concentration not given here. The method in brief:
as §5

Neutrophil collagenase, sequence (P22894 whole entry): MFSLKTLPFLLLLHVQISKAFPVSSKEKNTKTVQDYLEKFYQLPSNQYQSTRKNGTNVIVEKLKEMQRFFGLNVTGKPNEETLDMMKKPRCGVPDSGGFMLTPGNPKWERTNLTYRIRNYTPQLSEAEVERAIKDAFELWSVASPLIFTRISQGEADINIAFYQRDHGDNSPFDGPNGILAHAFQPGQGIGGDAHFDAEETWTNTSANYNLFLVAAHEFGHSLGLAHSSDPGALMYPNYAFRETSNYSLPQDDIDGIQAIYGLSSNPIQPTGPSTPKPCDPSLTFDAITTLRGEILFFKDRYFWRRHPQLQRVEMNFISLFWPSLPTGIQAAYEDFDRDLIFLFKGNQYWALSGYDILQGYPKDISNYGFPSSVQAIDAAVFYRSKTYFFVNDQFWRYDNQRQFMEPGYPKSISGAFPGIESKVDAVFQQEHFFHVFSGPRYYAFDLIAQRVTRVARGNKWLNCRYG
T5 sequence (P14780 whole entry): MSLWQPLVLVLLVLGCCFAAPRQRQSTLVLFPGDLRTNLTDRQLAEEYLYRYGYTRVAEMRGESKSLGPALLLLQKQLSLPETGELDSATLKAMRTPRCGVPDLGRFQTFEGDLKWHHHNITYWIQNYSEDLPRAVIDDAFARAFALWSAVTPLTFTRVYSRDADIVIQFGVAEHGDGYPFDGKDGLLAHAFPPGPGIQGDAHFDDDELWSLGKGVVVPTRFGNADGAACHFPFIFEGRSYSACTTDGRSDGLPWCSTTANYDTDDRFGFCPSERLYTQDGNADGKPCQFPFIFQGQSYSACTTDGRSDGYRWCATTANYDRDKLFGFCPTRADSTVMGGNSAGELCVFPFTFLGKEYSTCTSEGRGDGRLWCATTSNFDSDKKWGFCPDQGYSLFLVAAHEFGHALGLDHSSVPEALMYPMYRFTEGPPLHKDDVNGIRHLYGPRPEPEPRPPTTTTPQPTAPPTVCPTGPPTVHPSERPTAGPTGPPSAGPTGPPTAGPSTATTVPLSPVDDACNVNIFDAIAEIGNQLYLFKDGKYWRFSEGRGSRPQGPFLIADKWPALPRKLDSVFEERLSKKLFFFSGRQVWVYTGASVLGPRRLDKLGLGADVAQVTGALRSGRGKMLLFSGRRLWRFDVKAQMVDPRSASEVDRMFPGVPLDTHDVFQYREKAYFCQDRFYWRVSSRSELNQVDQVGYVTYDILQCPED

With `NC(=O)C(Cc1c[nH]c2ccccc12)NC(=O)C(Cc1ccc2ccccc2c1)CP(=O)(O)C(Cc1ccccc1)NC(=O)OCc1ccccc1` (stereo unspecified), in [1], the inhibition was 0%. The pKi is 6.64 on Neutrophil collagenase; 7.13 on Stromelysin-3; 5.74 at Matrilysin; 6.48 in [2]; 5.87 in [3]; 6.17 in [4].
For `CC(NC(=O)C(CCCc1ccccc1)CP(=O)(O)C(Cc1ccccc1)NC(=O)OCc1ccccc1)C(N)=O` (stereo unspecified), the inhibition in test [5] was 45%; in test [6] it was 31%; in [7], 20%; in test [8], 9%; in test [9] it was 0%.
On to `NC(=O)C(Cc1c[nH]c2ccccc12)NC(=O)C(CCCc1ccccc1)CP(=O)(O)C(Cc1ccccc1)NC(=O)c1ccc2ccccc2n1` (stereo unspecified), for which the pKi at Neutrophil collagenase is 8.30; on Stromelysin-3, 8.38; at Matrilysin, 6.43; on Interstitial collagenase, 6.47; in test [2], 7.72; in [3], 7.22. Further, the pKi in test [4] is 7.89.
For the molecule `CC(C)CC(NC(=O)OCc1ccccc1)C(=O)NC(Cc1ccccc1)P(=O)(O)CC(CCCc1ccccc1)C(=O)NC(Cc1c[nH]c2ccccc12)C(N)=O` (stereo unspecified), the pKi at Neutrophil collagenase is 8.15; at Stromelysin-3 it was 8.22; in test [2], 7.40; in test [3], 7.28; in [4], 7.66. For the same molecule, the inhibition in [10] came to 45%; in [11], 32%.
